3 molecules from ChEMBL document CHEMBL1240487, “Discovery of a potent, selective, and orally bioavailable pyridinyl-pyrimidine phthalazine aurora kinase inhibitor” (J Med Chem, 2010) can be followed below.

The target of series [1] is T1, Aurora kinase A/Targeting protein for Xklp2 (Homo sapiens, UniProt O14965).
T1 sequence (O14965 whole entry): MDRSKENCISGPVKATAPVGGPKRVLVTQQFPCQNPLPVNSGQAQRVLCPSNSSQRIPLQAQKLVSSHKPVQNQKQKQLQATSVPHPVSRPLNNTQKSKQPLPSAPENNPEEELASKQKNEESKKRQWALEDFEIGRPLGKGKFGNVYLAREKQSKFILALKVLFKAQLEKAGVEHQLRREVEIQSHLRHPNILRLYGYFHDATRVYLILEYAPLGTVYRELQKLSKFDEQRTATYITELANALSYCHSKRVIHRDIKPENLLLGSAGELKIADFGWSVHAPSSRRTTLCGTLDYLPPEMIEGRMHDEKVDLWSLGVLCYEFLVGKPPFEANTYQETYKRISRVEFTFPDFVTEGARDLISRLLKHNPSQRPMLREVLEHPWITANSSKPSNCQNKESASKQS
T1 sequence (Q9ULW0 whole entry): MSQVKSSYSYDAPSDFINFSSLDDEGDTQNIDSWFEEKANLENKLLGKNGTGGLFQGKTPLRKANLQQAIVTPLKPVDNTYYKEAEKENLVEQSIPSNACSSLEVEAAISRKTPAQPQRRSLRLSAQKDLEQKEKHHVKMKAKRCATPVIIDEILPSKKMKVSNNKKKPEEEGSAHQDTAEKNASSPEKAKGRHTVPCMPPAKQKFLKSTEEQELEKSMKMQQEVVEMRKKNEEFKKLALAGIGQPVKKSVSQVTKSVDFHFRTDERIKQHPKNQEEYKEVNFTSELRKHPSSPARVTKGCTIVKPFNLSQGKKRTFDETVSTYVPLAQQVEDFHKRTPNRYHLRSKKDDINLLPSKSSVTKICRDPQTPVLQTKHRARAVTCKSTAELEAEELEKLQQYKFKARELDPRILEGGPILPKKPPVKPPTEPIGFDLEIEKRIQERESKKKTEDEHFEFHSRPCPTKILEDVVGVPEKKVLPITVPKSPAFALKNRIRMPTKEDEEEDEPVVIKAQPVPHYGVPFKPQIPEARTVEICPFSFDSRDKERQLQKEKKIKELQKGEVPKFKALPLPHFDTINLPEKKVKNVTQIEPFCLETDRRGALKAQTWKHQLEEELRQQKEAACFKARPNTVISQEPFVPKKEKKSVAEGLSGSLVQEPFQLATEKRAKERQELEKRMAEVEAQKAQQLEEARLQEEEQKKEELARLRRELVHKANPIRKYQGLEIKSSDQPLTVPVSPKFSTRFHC
The experiment in a line: Inhibition of Aurora A/TPX2 (1-43) by HTRF assay. The format is protein-complex assay. The method in brief: (§1)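 Enzyme inhibition was run with ATP at its Km for each kinase. Values are averages of at least two determinations.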

Series [2] addresses T2, Aurora kinase B (Homo sapiens, UniProt Q96GD4). The experiment in a line: Inhibition of Aurora B by HTRF assay. In outline: as §1
In series [3] the target is T3, Tyrosine-protein kinase ZAP-70 (Homo sapiens, UniProt P43403).
T3 sequence (P43403 whole entry): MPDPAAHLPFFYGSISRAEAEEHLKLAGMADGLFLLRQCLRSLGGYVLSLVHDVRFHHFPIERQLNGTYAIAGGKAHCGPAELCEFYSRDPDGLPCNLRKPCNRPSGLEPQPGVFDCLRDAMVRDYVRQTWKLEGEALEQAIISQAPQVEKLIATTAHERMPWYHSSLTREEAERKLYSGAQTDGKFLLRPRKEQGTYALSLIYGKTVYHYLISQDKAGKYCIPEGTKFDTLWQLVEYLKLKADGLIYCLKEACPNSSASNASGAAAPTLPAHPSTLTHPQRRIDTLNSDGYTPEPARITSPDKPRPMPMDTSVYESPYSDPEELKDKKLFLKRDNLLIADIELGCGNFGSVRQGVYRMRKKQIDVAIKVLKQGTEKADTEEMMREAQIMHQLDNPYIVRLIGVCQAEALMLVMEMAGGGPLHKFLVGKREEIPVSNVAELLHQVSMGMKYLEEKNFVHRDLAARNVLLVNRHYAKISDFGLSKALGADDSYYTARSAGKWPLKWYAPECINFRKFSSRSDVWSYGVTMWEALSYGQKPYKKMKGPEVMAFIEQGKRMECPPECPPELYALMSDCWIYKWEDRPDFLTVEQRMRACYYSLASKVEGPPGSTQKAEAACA
As to the kind of experiment: Inhibition of Zap70 by HTRF assay. The method in brief:
as §1
(In general: In TR-FRET formats the signal depends on donor and acceptor labels being close together.)

Series [4] deals with Tyrosine-protein kinase JAK2 (Homo sapiens, UniProt O60674). The experiment in a line: Inhibition of Jak2 by HTRF assay. The method in brief: as §1
Chain of Tyrosine-protein kinase JAK2 (O60674 whole entry): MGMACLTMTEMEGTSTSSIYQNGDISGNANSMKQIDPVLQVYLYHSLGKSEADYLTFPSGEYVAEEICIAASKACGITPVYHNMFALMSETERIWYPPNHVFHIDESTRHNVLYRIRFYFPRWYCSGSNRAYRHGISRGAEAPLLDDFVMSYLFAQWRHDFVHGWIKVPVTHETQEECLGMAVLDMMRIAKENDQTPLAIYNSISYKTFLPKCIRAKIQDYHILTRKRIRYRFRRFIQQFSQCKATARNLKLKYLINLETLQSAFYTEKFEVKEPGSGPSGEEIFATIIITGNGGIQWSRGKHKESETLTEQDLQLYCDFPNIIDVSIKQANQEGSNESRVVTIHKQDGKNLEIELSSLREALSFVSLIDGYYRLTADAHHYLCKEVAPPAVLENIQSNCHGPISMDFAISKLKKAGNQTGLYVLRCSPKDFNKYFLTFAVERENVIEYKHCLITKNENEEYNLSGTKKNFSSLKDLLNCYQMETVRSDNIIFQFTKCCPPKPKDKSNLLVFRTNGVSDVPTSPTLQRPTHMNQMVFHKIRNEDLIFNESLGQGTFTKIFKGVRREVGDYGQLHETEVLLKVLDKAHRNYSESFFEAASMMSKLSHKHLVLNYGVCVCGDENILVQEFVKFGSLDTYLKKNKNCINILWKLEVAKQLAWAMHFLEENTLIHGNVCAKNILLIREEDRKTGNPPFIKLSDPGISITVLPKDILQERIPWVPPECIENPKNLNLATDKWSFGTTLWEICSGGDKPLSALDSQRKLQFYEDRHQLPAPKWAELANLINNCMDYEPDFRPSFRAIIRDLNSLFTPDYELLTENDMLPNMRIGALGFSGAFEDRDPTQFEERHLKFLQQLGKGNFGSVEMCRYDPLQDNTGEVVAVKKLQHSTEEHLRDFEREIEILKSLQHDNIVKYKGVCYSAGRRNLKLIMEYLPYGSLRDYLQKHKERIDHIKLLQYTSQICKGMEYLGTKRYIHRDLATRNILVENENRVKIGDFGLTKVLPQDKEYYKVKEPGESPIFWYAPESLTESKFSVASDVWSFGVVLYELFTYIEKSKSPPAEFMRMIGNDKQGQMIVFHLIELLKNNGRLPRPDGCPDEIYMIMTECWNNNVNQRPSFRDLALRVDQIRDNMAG
Series [5] concerns the target Tyrosine-protein kinase BTK (Homo sapiens, UniProt Q06187). As to the kind of experiment: Inhibition of BTK by HTRF assay.
The target of series [6] is Mitogen-activated protein kinase 3 (Homo sapiens, UniProt P27361). As to the kind of experiment: Inhibition of Erk1 by HTRF assay. The method in brief: as §1
Chain of Mitogen-activated protein kinase 3 (P27361 whole entry): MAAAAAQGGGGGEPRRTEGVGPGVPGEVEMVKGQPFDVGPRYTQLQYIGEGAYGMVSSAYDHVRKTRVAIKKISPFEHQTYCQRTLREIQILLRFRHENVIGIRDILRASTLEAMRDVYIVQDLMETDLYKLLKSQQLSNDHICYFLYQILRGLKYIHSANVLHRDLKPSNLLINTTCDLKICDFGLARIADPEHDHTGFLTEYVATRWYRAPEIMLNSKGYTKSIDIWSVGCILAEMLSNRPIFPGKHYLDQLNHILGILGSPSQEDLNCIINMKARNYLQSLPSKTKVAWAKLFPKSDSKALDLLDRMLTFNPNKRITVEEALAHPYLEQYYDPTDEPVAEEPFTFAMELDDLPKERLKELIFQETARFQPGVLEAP
Series [7] addresses Hepatocyte growth factor receptor (Homo sapiens, UniProt P08581). As to the kind of experiment: Inhibition of c-Met by HTRF assay. In outline:
as §1

The target of series [8] is Tyrosine-protein kinase ABL1 (Homo sapiens, UniProt P00519, T315I). The experiment in a line: Inhibition of Abl T315I mutant by HTRF assay. The method in brief:
as §1

Series [9] has as its target Cyclin-dependent kinase 1 (Homo sapiens, UniProt P06493). As to the kind of experiment: Inhibition of CDK1 by HTRF assay. In outline: as §1
Series [10] is described as follows: Half life in Sprague-Dawley rat at 0.5 mg/kg, iv and 2 mg/kg, po. The format is ADME, organism-based. The note with it: in vivo.
The nature of series [11]: Aqueous equilibrium solubility of the compound in 0.01N HCL. The format is physicochemical.
The target of series [12] is Angiopoietin-1 receptor (Homo sapiens, UniProt Q02763). As to the kind of experiment: Inhibition of Tie-2 by HTRF assay. The method in brief: as §1
Chain of Angiopoietin-1 receptor (Q02763 whole entry): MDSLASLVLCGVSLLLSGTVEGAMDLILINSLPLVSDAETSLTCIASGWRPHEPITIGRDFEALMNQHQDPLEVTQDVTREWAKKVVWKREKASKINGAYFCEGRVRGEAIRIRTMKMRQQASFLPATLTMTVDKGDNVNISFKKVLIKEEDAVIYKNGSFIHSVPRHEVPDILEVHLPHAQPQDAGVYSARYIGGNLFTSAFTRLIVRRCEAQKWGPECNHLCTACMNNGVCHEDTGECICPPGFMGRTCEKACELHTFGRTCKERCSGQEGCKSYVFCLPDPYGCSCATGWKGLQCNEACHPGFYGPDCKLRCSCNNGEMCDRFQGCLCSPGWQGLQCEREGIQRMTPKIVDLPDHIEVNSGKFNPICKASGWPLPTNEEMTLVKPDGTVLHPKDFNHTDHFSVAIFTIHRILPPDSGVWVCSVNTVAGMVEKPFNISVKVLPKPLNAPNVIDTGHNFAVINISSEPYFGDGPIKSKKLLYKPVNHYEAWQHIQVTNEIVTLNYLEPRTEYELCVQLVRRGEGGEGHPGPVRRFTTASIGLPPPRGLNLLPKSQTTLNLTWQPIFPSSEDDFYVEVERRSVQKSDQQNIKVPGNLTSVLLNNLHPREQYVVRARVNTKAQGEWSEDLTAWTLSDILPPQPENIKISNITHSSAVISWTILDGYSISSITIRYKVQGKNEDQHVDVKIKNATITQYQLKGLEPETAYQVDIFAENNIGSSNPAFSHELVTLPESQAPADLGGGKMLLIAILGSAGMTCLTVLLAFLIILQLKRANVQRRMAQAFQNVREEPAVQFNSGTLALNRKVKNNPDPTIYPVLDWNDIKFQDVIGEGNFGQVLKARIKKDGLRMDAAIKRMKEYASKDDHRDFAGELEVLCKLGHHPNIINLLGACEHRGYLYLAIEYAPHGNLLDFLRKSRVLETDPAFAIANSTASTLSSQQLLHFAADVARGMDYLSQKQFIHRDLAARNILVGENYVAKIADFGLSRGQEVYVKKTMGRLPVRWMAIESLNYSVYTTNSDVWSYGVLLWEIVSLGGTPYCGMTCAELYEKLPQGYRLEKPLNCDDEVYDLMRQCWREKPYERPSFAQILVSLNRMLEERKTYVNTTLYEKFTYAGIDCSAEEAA
Series [13] deals with Macrophage colony-stimulating factor 1 receptor (Homo sapiens, UniProt P07333). As to the kind of experiment: Inhibition of c-Fms by HTRF assay. The method in brief:
as §1

Series [14] deals with Proto-oncogene tyrosine-protein kinase Src (Homo sapiens, UniProt P12931). The experiment in a line: Inhibition of Src by HTRF assay. In outline: as §1
Series [15] concerns Mus musculus. As to the kind of experiment: Inhibition of aurora B in human COLO205 cells xenografted in CD1 mouse assessed as reduction of phosphorylated histone H3 level at 50 mg/kg, po after 3 to 6 hrs by immunofluorescence-based flow cytometry. To be noted: CD1, COLO 205. The format is functional. In outline: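 Mice carried established COLO 205 xenografts of about 300 mm3 and received a single oral dose of vehicle or 50 mg/kg (N = 12 per group). Tumors were harvested at 3, 6 and 24 h (N = 4 per time point). p-Histone H3 was measured by immunofluorescence-based flow cytometry as the percentage of positive cells in G2/M. Groups were compared with ANOVA and Scheffe's post hoc test against vehicle.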
In general terms: In xenograft studies the graft and the host belong to different species.

Series [16] relates to Plasma. As to the kind of experiment: Fraction unbound in mouse plasma at 10 uM after 24 hrs by ultrafiltration. The format is ADME, cell-free.
Series [17] concerns the target Aurora kinase A (Homo sapiens) (UniProt O14965). The experiment in a line: Inhibition of aurora A autophosphorylation in human HeLa cells at 0.313 uM after 3 hrs by Western blotting. In general terms: Immunoblotting shows a protein as a band on a membrane.
Series [18] deals with T2, Aurora kinase B. As to the kind of experiment: Inhibition of aurora B autophosphorylation in human HeLa cells at 0.313 uM after 3 hrs by Western blotting.

A word on the IC50: it is the concentration that inhibits the measured activity by half. A lower IC50 goes with inhibition by little substance. For orientation: half-life means how long it takes for the measured level to halve. Low readings indicate fast loss, high ones slow loss. The solubility (thermodynamic) is solubility found after equilibrating the solid with the medium. One may read the inhibition in vivo as the percentage by which the read-out fell short of the control.

In brackets after ≈: the same amount, converted by molar mass. Activity calls are given as the source filed them. The calls are words filed in the database; no cut-off is given here. A value given as a limit tells only on which side of the number the result lay.

T2 sequence (Q96GD4 whole entry): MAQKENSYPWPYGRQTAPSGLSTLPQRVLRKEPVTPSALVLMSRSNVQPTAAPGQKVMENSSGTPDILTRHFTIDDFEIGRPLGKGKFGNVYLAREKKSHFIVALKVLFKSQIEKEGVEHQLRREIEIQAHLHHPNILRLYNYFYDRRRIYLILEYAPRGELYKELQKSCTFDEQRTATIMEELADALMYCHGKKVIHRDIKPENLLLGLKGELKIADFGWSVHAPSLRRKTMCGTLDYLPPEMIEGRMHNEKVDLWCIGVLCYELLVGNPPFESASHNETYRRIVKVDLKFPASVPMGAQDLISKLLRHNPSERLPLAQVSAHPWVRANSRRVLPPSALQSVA
Chain of Tyrosine-protein kinase BTK (Q06187 whole entry): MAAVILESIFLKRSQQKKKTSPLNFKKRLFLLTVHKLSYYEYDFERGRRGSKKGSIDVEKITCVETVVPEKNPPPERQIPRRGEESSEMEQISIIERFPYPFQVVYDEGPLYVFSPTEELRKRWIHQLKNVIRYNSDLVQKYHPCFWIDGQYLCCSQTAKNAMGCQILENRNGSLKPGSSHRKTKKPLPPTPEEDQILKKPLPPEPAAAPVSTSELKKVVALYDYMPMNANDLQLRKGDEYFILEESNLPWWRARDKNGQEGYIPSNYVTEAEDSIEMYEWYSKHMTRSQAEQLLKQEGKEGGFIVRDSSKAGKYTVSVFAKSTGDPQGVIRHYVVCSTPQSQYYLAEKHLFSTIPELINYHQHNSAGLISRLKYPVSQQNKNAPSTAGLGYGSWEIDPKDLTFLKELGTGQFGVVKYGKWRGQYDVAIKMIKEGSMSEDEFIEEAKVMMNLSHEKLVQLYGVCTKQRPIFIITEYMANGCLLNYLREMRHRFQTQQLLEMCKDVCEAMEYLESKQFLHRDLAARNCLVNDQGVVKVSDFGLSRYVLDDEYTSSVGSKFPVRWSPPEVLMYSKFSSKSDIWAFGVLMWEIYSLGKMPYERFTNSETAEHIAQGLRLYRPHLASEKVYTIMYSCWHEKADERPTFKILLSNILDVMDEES
Chain of Macrophage colony-stimulating factor 1 receptor (P07333 whole entry): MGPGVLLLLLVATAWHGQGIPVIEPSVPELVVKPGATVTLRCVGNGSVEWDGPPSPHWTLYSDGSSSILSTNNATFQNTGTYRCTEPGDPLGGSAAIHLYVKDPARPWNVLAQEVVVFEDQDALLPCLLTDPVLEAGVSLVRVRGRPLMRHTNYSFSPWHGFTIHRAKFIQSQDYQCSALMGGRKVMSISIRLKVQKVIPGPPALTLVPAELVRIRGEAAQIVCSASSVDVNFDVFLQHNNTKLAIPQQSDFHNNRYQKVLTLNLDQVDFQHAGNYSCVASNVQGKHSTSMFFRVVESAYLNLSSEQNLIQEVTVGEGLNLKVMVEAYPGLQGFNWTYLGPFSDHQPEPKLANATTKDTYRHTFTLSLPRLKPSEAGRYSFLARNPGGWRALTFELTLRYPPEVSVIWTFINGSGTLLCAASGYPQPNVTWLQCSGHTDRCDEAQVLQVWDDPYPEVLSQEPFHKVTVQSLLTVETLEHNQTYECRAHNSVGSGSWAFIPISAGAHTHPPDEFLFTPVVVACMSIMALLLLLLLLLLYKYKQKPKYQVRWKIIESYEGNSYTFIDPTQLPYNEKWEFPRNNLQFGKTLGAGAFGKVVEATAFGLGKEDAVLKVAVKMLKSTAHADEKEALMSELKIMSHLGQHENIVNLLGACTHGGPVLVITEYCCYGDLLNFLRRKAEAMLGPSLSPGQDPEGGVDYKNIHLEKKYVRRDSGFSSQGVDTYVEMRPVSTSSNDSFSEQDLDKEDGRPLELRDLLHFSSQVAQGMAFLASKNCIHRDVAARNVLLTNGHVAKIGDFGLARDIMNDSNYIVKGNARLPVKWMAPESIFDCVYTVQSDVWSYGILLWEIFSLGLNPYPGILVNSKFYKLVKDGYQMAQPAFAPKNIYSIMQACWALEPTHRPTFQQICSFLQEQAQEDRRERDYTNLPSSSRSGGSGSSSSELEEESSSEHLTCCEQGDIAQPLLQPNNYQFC
Chain of Cyclin-dependent kinase 1 (P06493 whole entry): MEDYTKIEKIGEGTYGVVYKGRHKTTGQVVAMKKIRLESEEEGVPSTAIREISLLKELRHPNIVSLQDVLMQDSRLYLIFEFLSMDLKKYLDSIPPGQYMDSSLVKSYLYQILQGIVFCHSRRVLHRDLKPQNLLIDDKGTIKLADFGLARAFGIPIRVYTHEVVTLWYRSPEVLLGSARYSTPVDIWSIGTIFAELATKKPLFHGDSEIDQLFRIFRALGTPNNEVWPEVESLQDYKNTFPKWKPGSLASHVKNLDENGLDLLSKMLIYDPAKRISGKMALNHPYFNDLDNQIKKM

Consider `CNc1nccc(-c2cccnc2Oc2ccc(NC(=O)c3ccccc3Nc3ccccc3)cc2)n1`, for which the IC50 in [1] was 16 nM; in series [2], 9 nM; in series [3], more than 1000 nM; in series [4] it was more than 1000 nM; in series [5], more than 1000 nM; in series [6], more than 1000 nM. In addition, the IC50 in [7], in [8] and in series [9] was more than 1000 nM throughout. The molecule also had a half-life in series [10] of 2.8 h. In series [11], this molecule yielded a solubility (thermodynamic) of 5 µg/mL (≈ 10.2 µM).

With `CNc1nccc(-c2cccnc2Oc2ccc(NC(=O)c3cccc(C(F)(F)F)c3)cc2C)n1`, the concentration for half-maximal inhibition (IC50) in series [1] was 586 nM; in series [2], 66 nM; in series [12], 630 nM; in [13], 1580 nM; in series [14], 5750 nM; in series [3] it was more than 8000 nM. For the same molecule, the IC50 in [4] and in series [6] was more than 8000 nM in each case.

Regarding `CNc1nccc(-c2cccnc2Oc2ccc(Nc3nnc(-c4ccc(F)cc4)c4ccccc34)cc2)n1`, the IC50 in series [1] is 41 nM; in [2], 15 nM; in [3], more than 25000 nM; in [4] it was more than 25000 nM; in series [5], more than 25000 nM; in series [6], more than 25000 nM. For the same molecule, the thermodynamic solubility in series [11] was more than 200 µg/mL. The inhibition in vivo at 50 mg/kg in [15] is not below 96%. This molecule also displayed an unbound concentration in [16] of less than 2.5 ng/mL. Besides, the result in [17] and in series [18] was Active.
